Assay results from different studies.
Protocols differ between the studies behind these lines.

Structure (SMILES)	system	setting	half-life [h]
CC(C)C[C@@H]1CCO[C@@H]2[C@H](CN[C@@H]2C(=O)N[C@H]2[C@H]3O[C@H](SCC/C=C\[C@H]2C)[C@H](O)[C@@H](O)[C@H]3O)C1	mouse, plasma	intravenous, 3 mg/kg, single dose	4.66
Cc1ccc(N(c2ccc(NC(=O)CN(C)c3ccccc3N3CCCC3=O)cc2)C(C)C)cc1	male CD-1 mouse, plasma	oral, 20 mg/kg	1.48
NCc1ccc(-c2nn(Cc3ccccc3)c3ccccc23)o1	male CD-1 mouse, plasma	oral, 10 mg/kg	1.74
COC1=CC(c2ccc[nH]2)=N/C1=C\c1cc(Cc2ccc(OC(F)(F)F)cc2)c(C)[nH]1.Cl	male CD-1 mouse, plasma	oral, 40 mg/kg, single dose	51.9
O=C1CCC(N2Cc3cc(C4CCN(Cc5ccccc5)CC4)ccc3C2=O)C(=O)N1 (centres unmarked)	male CD-1 mouse, plasma	intravenous, 1 mg/kg	3.28
Cc1ccc(OCC(=O)N[C@@H](Cc2c[nH]c3ccccc23)C(=O)OC(C)C)cc1	male Sprague-Dawley mouse, plasma	oral, 20 mg/kg	6.1
COc1cc(C2C3=C(COC3=O)N(CCO)c3cc4c(cc32)CCC4)cc(OC)c1OC (centres unmarked)	female C57BL/6 mouse, plasma	intraperitoneal, 50 mg/kg	5.2
COc1cccc2c(N3CCC(CCP(=O)(O)O)CC3)ncnc12	female BALB/c mouse, serum	subcutaneous, 50 mg/kg, tumour-bearing	1.7
NCc1ccc(-c2nn(Cc3ccncc3)c3ccccc23)o1	male CD-1 mouse, plasma	oral, 10 mg/kg	1.75
Cc1cc(-c2ccnc3[nH]cc(F)c23)cc(F)c1[C@@]1(O)[C@H](C)CN(C(=O)CN)C[C@@H]1C	male CD-1 mouse, plasma	intravenous, 1 mg/kg	9
Cc1ccc(C(C)C)cc1Oc1nccc(-c2c(-c3ccc(C(F)(F)F)cc3)ncn2C2CCN(CCO)CC2)n1	male C57BL/6 mouse, liver	intraperitoneal, 10 mg/kg	3.1
Cc1ncsc1-c1ccc([C@H](C)NC(=O)[C@@H]2C[C@@H](O)CN2C(=O)[C@@H](NC(=O)CCc2ccc(C#Cc3ccc(C(=O)NCCCn4cc(-c5ccc6c(c5)CCN6C(=O)Cc5cccc(OC(F)(F)F)c5)c5c(N)ncnc54)cc3)cn2)C(C)(C)C)cc1	male C57BL/6 mouse, plasma	intravenous, 1 mg/kg	4.6
COC1=CC(c2ccc[nH]2)=N/C1=C\c1[nH]c(Cc2ccc(OC(F)(F)F)cc2)cc1Cc1ccc(OC(F)(F)F)cc1	male CD-1 mouse, plasma	oral, 40 mg/kg, single dose	9.71
COCC(=O)N1CCc2[nH]c3c(Cl)c(Cl)ccc3c2[C@@H]1C	C57BL/6 mouse, blood	intravenous, 1 mg/kg	0.653
Cc1ncsc1-c1ccc([C@H](C)NC(=O)[C@@H]2C[C@@H](O)CN2C(=O)[C@@H](NC(=O)CCCCCCCCCCC(=O)NCCCn2cc(-c3ccc4c(c3)CCN4C(=O)Cc3cccc(OC(F)(F)F)c3)c3c(N)ncnc32)C(C)(C)C)cc1	mouse, plasma	intravenous, 1 mg/kg	3.3
CN(C)C(=O)c1cc2cnc(Nc3ccc(-c4ccc5c(=O)cc(N6CCOCC6)oc5c4)cc3)nc2n1C1CCCC1.Cl	BALB/c mouse, plasma	intravenous, 2 mg/kg	2.8
COc1ccc(C[C@H](NC(=O)[C@H](C)NC(=O)CN2CCOCC2)C(=O)N[C@@H](Cc2ccccc2)C(=O)C2(C)CO2)cc1 (stereo in doubt)	mouse, plasma	intravenous, 20 mg/kg, single dose	7.9
NCc1cc2c(cc1F)C(=O)N(C1CCC(=O)NC1=O)C2 (centres unmarked)	male CD-1 mouse, plasma	oral, 10 mg/kg	2.3
Cc1cc(-c2ccnc3[nH]cc(F)c23)cc(F)c1[C@@]1(O)[C@H](C)CN(C2CCS(=O)(=O)CC2)C[C@@H]1C	male CD-1 mouse, plasma	intravenous, 1 mg/kg	2.6
Cc1ncsc1-c1ccc([C@H](CC(=O)N2CCN(c3ccc(C#Cc4ccc(C(=O)N5CCC(n6cc(-c7ccc8c(c7)CCN8C(=O)Cc7cccc(OC(F)(F)F)c7)c7c(N)ncnc76)CC5)cc4)cn3)CC2)NC(=O)[C@@H]2C[C@@H](O)CN2C(=O)[C@@H](NC(=O)C2(F)CC2)C(C)(C)C)cc1	male C57BL/6 mouse, plasma	intravenous, 1 mg/kg	7.3
CCOC(=O)c1c(NC(=O)CNC(C)C)sc2c1CCCCC2	male mouse, plasma	intraperitoneal, 5 mg/kg, single dose	1.47
OCc1ccc(-c2nn(Cc3ccccc3)c3ccccc23)o1	male CD-1 mouse, plasma	intravenous, 5 mg/kg	1.39
Cc1[nH]c(C)c(S(=O)(=O)Nc2ccc(C(F)(F)F)c(Cl)c2)c1C(=O)N1CCC(F)(F)C1	male CD-1 mouse, plasma	intraperitoneal, 40 mg/kg	3.97
